Experimental data of several laboratories.
Lines come from different studies, so protocols differ.
gag-pol reverse transcriptase: Gag-Pol polyprotein, reverse transcriptase (gag-pol, Human immunodeficiency virus 1, UniProt P03366)
CA1: Carbonic anhydrase 1 (CA1, Homo sapiens, UniProt P00915)
SLC18A2: Synaptic vesicular amine transporter (SLC18A2, Homo sapiens, UniProt Q05940)
UGT1A4: UDP-glucuronosyltransferase 1A4 (UGT1A4, Homo sapiens, UniProt P22310)
ACKR3: Atypical chemokine receptor 3 (ACKR3, Homo sapiens, UniProt P25106)
LATS1: Serine/threonine-protein kinase LATS1 (LATS1, Homo sapiens, UniProt O95835)
CA2: Carbonic anhydrase 2 (CA2, Homo sapiens, UniProt P00918)

| Structure (SMILES) | target | test | test system | conditions | IC50 [µM] |
| --- | --- | --- | --- | --- | --- |
| CCOC(=O)c1c(NCCO)c2c([nH]c1=O)CCC2 | gag-pol reverse transcriptase | enzyme activity, inhibitor | – | – | > 100 |
| COc1cc(C)c(/C=C/C(C)=C/C=C/C(C)=C/C(=O)O)c(C)c1C | CA1 | enzyme activity, inhibitor, absorbance | – | pH 7.4 | 11.3 |
| Cc1ccc(C(=O)Nc2ccc(CN3CCN(C)CC3)c(C(F)(F)F)c2)cc1C#Cc1cnc2cccnn12 | SLC18A2 | transporter uptake, inhibitor, radiometric | – | cell membranes | 0.7 |
| Cc1cncc(CN2CCC(=C3c4ccc(Cl)cc4CCc4cccnc43)CC2)c1 | CA1 | enzyme activity, inhibitor, absorbance | – | pH 7.4 | 14.7 |
| CCOC(=O)c1c(NC(CC)CO)c2c([nH]c1=O)CCC2 (stereo not shown) | gag-pol reverse transcriptase | enzyme activity, inhibitor | – | – | > 100 |
| C[C@@H]1CC[C@@]2(OC1)O[C@H]1C[C@H]3[C@@H]4CC[C@H]5C[C@@H](O)CC[C@]5(C)[C@H]4CC(=O)[C@]3(C)[C@H]1[C@@H]2C | UGT1A4 | enzyme activity, inhibitor | – | – | 2.3 |
| O=C1/C(=C/c2ccc3ccccc3c2O)NC(=S)N1c1ccccc1 | Receptor tyrosine-protein kinase erbB-2 (ERBB2, Homo sapiens, UniProt P04626) | enzyme activity, inhibitor, ELISA | – | – | 0.197 |
| CC(C)(C)NC(=O)C1CCN(Cc2cccc(/N=N/c3ccccc3)c2)CC1 | ACKR3 | ligand displacement, BRET | – | – | 1 |
| [H]/N=C(/N)c1ccc(NCc2nc3cc(C(=O)N(CCC(=O)O)c4ccccn4)ccc3n2C)cc1 | Plasminogen (PLG, Homo sapiens, UniProt P00747) | enzyme activity, inhibitor, absorbance | – | – | 1.7 |
| Cn1cnc([N+](=O)[O-])c1Sc1ncnc2nc[nH]c12 | CA1 | enzyme activity, inhibitor, absorbance | – | pH 7.4 | 18.4 |
| NC(=O)c1nnn(Cc2cc(Cl)c(C(=O)c3ccc(Cl)cc3)c(Cl)c2)c1N | Delta-type opioid receptor (OPRD1, Homo sapiens, UniProt P41143) | cAMP, antagonist | – | – | 1.09 |
| CCCCNc1c2c([nH]c(=O)c1C(=O)OCC)CCC2 | gag-pol reverse transcriptase | enzyme activity, inhibitor | – | – | > 100 |
| Cn1cc2c(C(=O)O)ccc(NS(=O)(=O)c3ccc(OCC4CCC4)c(Cl)c3)c2n1 | cGMP-dependent 3',5'-cyclic phosphodiesterase (PDE2A, Homo sapiens, UniProt O00408) | enzyme activity | – | – | > 200 |
| CN1CCN(CCCN2c3ccccc3Sc3ccc(Cl)cc32)CC1 | SLC18A2 | transporter uptake, inhibitor | – | – | 3.72 |
| CN(C)C(=O)c1cc2cnc(Nc3ccc(-c4ccc5c(=O)cc(N6CCOCC6)oc5c4)cc3)nc2n1C1CCCC1 | Cytochrome P450 2C19 (CYP2C19, Homo sapiens, UniProt P33261) | enzyme activity, inhibitor, fluorescence | – | pH 8 | 0.023 |
| CCOC(=O)N1CCC(=C2c3ccc(Cl)cc3CCc3cccnc32)CC1 | CA1 | enzyme activity, inhibitor, absorbance | – | pH 7.4 | 11.9 |
| CC(C)(C)NC(=O)C1CCN(Cc2cccc(/N=N/c3ccccc3F)c2)CC1 | ACKR3 | ligand displacement, BRET | – | – | 1.26 |
| Clc1ccc2c(c1)C(N1CCNCC1)=Nc1ccccc1O2 | SLC18A2 | transporter uptake, inhibitor | – | – | 8.5 |
| C/C=C/CNc1c2c([nH]c(=O)c1C(=O)OCC)CCC2 | gag-pol reverse transcriptase | enzyme activity, inhibitor | – | – | > 100 |
| C[C@H]1[C@H](C)CC[C@]2(C(=O)O)CC[C@]3(C)C(=CC[C@@H]4[C@@]5(C)C[C@@H](O)[C@H](O)C(C)(C)[C@@H]5CC[C@]43C)[C@H]12 | UGT1A4 | enzyme activity, inhibitor | human, liver microsomes | – | 2.66 |
| CC(=O)N1C[C@@H](C)[C@](O)(c2c(C)cc(-c3ccnc4[nH]cc(F)c34)cc2F)[C@@H](C)C1 | LATS1 | enzyme activity, inhibitor, radiometric | – | – | 0.0067 |
| CCOC(=O)c1c(NCCCO)c2c([nH]c1=O)CCC2 | gag-pol reverse transcriptase | enzyme activity, inhibitor | – | – | > 100 |
| OC1CCN(c2ccc(/C=N/NC(=S)Nc3ccc(Cl)cc3)cc2)CC1 | CA2 | enzyme activity, inhibitor, absorbance | – | – | 0.378 |

| Structure (SMILES) | target | test | test system | conditions | IC50 [µM] |
| --- | --- | --- | --- | --- | --- |
| O=c1[nH]c(=O)n([C@H]2C[C@H](O)[C@@H](CO)O2)cc1/C=C/Br | CA1 | enzyme activity, inhibitor, absorbance | – | pH 7.4 | 12.4 |
| COc1cc2c(cc1OC)[C@H]1C[C@@H](OC(=O)[C@@H](N)C(C)C)[C@H](CC(C)C)CN1CC2 | SLC18A2 | transporter uptake, inhibitor, radiometric | – | cell membranes | 0.53 |
| Clc1ccc(C2(c3ccc(-c4cn[nH]c4)cc3)CCNCC2)cc1 | LATS1 | target engagement in cells, BRET | – | – | 8.87 |
| OC(Cn1cncn1)(Cn1cncn1)c1ccc(F)cc1F | CA1 | enzyme activity, inhibitor, absorbance | – | pH 7.4 | 11.1 |
| CNCCC(Oc1ccc(C(F)(F)F)cc1)c1ccccc1 (stereo not shown) | SLC18A2 | transporter uptake, inhibitor | – | – | 2.75 |
| CCOC(=O)c1c(NC)c2c([nH]c1=O)CCC2 | gag-pol reverse transcriptase | enzyme activity, inhibitor | – | – | > 100 |
| OC1(c2ccc(-c3ccnc4[nH]cc(F)c34)cc2)CCNCC1 | LATS1 | enzyme activity, inhibitor, radiometric | – | – | 0.0029 |
| CCCCCCCCCC(=O)CC(=O)Nc1ccccc1 | Transcriptional activator protein LasR (lasR, Pseudomonas aeruginosa, UniProt P25084) | reporter gene, antagonist | – | – | 1.1 |
| OC1(c2ccc(-c3ccnc4[nH]cc(F)c34)cc2)CCCNCC1 (stereo not shown) | LATS1 | enzyme activity, inhibitor, radiometric | – | – | 0.017 |
| NC(=O)N1c2ccccc2C=Cc2ccccc21 | Sodium channel protein type 2 subunit alpha (SCN2A, Homo sapiens, UniProt Q99250) | ion current, inhibitor, patch clamp | – | – | > 300 |
| Nc1ccc(S(=O)(=O)c2ccc(N)cc2)cc1 | CA1 | enzyme activity, inhibitor, absorbance | – | pH 7.4 | 17.1 |
| CCOC(=O)c1c(NCC(C)C)c2c([nH]c1=O)CCC2 | gag-pol reverse transcriptase | enzyme activity, inhibitor | – | – | 33.9 |
| CNC(=O)c1ccccc1Nc1nc(Nc2ccc(N3CCNCC3)cc2)ncc1Cl | LATS1 | target engagement in cells, BRET | – | – | 0.301 |
| CNC(=O)c1ccccc1Sc1ccc2c(/C=C/c3ccccn3)n[nH]c2c1 | SLC18A2 | transporter uptake, inhibitor | – | – | 8.2 |
| Cc1cc(-c2ccnc3[nH]cc(F)c23)cc(F)c1[C@@]1(O)[C@H](C)CNC[C@@H]1C | LATS1 | target engagement in cells, BRET | – | – | 0.027 |
| NC/C(=C\F)COc1cccc(Cn2c(=S)[nH]c(=O)c3[nH]cnc32)c1 | Diamine oxidase [copper-containing] (AOC1, Homo sapiens, UniProt P19801) | enzyme activity, inhibitor | – | – | > 30 |
| O=C1CCc2ccc(OCCCCN3CCN(c4cccc(Cl)c4Cl)CC3)cc2N1 | SLC18A2 | transporter uptake, inhibitor, radiometric | – | cell membranes | 0.036 |
| C[C@@H]1CNC[C@H](C)[C@@]1(O)c1ccc(-c2ccnc3[nH]cc(F)c23)cc1 | LATS1 | target engagement in cells, BRET | – | – | 0.518 |
| CN1CCC(CNc2ccc3ncc(-c4cccc(OC(F)(F)F)c4)n3n2)CC1 | Alpha-2A adrenergic receptor (ADRA2A, Homo sapiens, UniProt P08913) | cAMP, antagonist | – | – | 5.17 |
| Cc1cc(-c2ccnc3[nH]cc(F)c23)ccc1[C@@]1(O)[C@H](C)CNC[C@@H]1C | LATS1 | target engagement in cells, BRET | – | – | 0.078 |
| OCCN1CCN(CCCN2c3ccccc3Sc3ccc(C(F)(F)F)cc32)CC1 | SLC18A2 | transporter uptake, inhibitor | – | – | 2.34 |
| CCCNc1c2c([nH]c(=O)c1C(=O)OCC)CCC2 | gag-pol reverse transcriptase | enzyme activity, inhibitor | – | – | 76.4 |
| CCOCCn1c(C2CCN(CCc3ccc(C(C)(C)C(=O)O)cc3)CC2)nc2ccccc21 | CA2 | enzyme activity, inhibitor, absorbance | – | pH 7.4 | 13.4 |
